The values that follow come from ChEMBL document CHEMBL4382240, “Discovery of novel 2,5-dihydroxyterephthalamide derivatives as multifunctional agents for the treatment of Alzheimer's disease” (Bioorg Med Chem, 2018).

A short description of series [1]: Cytotoxicity against […] cells assessed as decrease in cell viability up to 10 uM preincubated for 30 mins followed by LPS stimulation and measured after 24 hrs by MTT assay. The series is classed as cell-based. Summed up:
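BV-2 cells grown 24 h, then treated with compound (0.5, 2.5, 10.0 µM) for 30 min, with or without LPS (1.0 µg/mL), for a further 24 h. MTT (5 mg/mL) added for 4 h, formazan dissolved in DMSO, A490 read. Viability given as percent of untreated cells. Triplicate wells; three independent experiments.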
For orientation: Formazan colour is commonly taken as a measure of viable cells.

Series [2] is filed under the species Homo sapiens. Put plainly: Anti-inflammatory activity in […] cells assessed as inhibition of LPS-stimulated TNFalpha release at 0.5 uM preincubated for 30 mins followed by LPS stimulation and measured after 24 hrs by ELISA. It counts as functional, cell-based. Summed up:
(§1)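 Confluent BV-2 cells in DMEM preincubated 30 min with compound, tested over 0.5–10 µM, then stimulated with LPS (1.0 µg/mL) for 24 h. Released TNF-α measured by ELISA following kit instructions. Triplicate wells; mean ± SD of three independent experiments.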

Series [3] is described as follows: Anti-inflammatory activity in […] cells assessed as inhibition of LPS-stimulated TNFalpha release at 2.5 uM preincubated for 30 mins followed by LPS stimulation and measured after 24 hrs by ELISA relative to control. The series is classed as functional. Conditions: BV-2. Summed up:
as §1
On the technique in general: In an ELISA, binding on a coated surface is turned into a signal by an enzyme label.

Series [4] is described as follows: Anti-inflammatory activity in […] cells assessed as inhibition of LPS-stimulated TNFalpha release at 10 uM preincubated for 30 mins followed by LPS stimulation and measured after 24 hrs by ELISA relative to control. It counts as functional. Conditions: BV-2. Summed up:
as §1

Series [5] can be described thus: Disaggregation of Cu2+ induced preformed fibrils of human amyloid beta (1 to 42) at 25 uM after 24 hrs by Thioflavin T based fluorometric assay relative to control. Summed up:
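Aβ1-42 (25 µM) with Cu2+ (25 µM) in HEPES buffer pre-aggregated 24 h at 37 °C. Compound (25 µM) then added for a further 24 h at 37 °C. Fibril content measured by ThT fluorescence (glycine-NaOH, pH 8.5). Triplicate; three independent experiments.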

Series [6] in a line: Metal chelating activity assessed as compound-Zn2+ complex formation at 37.5 uM after 30 mins by UV spectrometry method. Summed up: (§2)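 Compound and metal salt (CuCl2, ZnCl2, FeSO4 or AlCl3), each 37.5 µM final in methanol, incubated 30 min at room temperature. UV-vis spectra recorded from 200 to 600 nm and compared with the compound alone.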
Series [7] in a line: Anti-inflammatory activity in […] cells assessed as inhibition of LPS-stimulated NO release at 10 uM preincubated for 30 mins followed by LPS stimulation and measured after 24 hrs by Griess reagent based assay relative to control. The series is classed as functional. The conditions noted are these: BV-2. Summed up:
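BV-2 cells cultured 24 h in DMEM (10% FBS, glutamine, pyruvate, pen/strep) at 37 °C, 5% CO2. Compound (DMSO stock diluted in PBS) added 30 min before LPS (1.0 µg/mL), then 24 h. Nitrite in supernatant measured by Griess reagent for 10 min at room temperature, A540, against a NaNO2 standard curve. Triplicate wells; mean ± SD of three independent experiments.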
In general terms: Nitrite, measured by Griess reagent, commonly stands in for NO production.

The nature of series [8]: Metal chelating activity assessed as compound-Cu2+ complex formation at 37.5 uM after 30 mins by UV spectrometry method. Summed up:
as §2

The target in the next series is Butyrylcholinesterase (Rattus norvegicus, UniProt Q9JKC1). Description: Inhibition of rat serum BuChE using butyrylthiocholine iodide as substrate after 15 mins by Ellman's method. It counts as ADME.
The species entered for series [9] is Homo sapiens. Description: Anti-inflammatory activity in […] cells assessed as inhibition of LPS-stimulated TNFalpha release preincubated for 30 mins followed by LPS stimulation and measured after 24 hrs by ELISA. The series is classed as functional, cell-based. Summed up:
as §1

Series [10] is described as follows: Effect on NO release in […] cells up to 10 uM after 24 hrs by Griess reagent based assay. The series is classed as ADME, cell-based. Summed up: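 BV-2 cells in DMEM treated with compound alone, without LPS, up to 10 µM. Nitrite in culture supernatant measured by Griess reagent (A540) against a NaNO2 standard curve. Mean ± SD of three independent experiments.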

Series [11] can be described thus: Metal chelating activity assessed as compound-Al3+ complex formation at 37.5 uM after 30 mins by UV spectrometry method. Summed up:
as §2

Each structure is given as a SMILES string. The source made the active and inactive calls. The rule behind the calls is not given here.

Butyrylcholinesterase, sequence (Q9JKC1 whole entry): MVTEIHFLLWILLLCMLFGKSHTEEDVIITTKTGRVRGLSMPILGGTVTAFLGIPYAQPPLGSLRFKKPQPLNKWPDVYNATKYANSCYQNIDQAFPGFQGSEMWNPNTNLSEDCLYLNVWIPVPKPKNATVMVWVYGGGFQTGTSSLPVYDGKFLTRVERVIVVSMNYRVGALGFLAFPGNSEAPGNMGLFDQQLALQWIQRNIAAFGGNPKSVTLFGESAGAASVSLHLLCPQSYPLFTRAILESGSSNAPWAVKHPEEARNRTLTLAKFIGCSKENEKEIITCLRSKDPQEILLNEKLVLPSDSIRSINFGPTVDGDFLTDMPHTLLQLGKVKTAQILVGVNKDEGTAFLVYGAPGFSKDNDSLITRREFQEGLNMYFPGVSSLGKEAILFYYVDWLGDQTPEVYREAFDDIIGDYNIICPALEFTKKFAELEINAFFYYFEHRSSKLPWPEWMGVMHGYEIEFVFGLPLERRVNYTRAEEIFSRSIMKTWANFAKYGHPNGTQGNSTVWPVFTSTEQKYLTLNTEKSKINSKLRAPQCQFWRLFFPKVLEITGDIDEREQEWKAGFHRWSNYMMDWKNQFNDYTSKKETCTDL

Turning to `CCN(CCCCNC(=O)c1cc(O)c(C(=O)NCCCCN(CC)Cc2ccccc2OC)cc1O)Cc1ccccc1OC`, the values for the Activity result in series [1], in series [5] and in [10] were “Non-Toxic”, 77.2% and “Non-Toxic”, respectively. Further, the inhibition (commonly the change of the read-out against control, counted positive when it falls) in the series filed under Homo sapiens [2] was “inactive”. For the same compound, in series [3], the inhibition at 2.5 µM stood at 37.1%. Also, the inhibition at 10 µM in series [4] is 55.3%; in series [7] it was 58.3%. Besides, in series [6], the outcome was inactive. Besides, the outcome in series [8] and in series [11] was Active. For the same compound, the half-inhibitory concentration (IC50) (in general, the point on the concentration scale where inhibition reaches its midpoint) on Butyrylcholinesterase was > 100 µM. For the same compound, the inhibition entry in the series listed under Homo sapiens [9] was “Dose-dependent effect”.
